One test relates to HepG2. The test is described as follows: Growth inhibition of HepG2 cells. The following applies: Homo sapiens. In kind it is functional, cell-based. In outline:
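HepG2 cells kept in D-MEM with 10% FBS and 80 µg/mL kanamycin. Growth inhibition measured, IC50 taken as the concentration giving 50% growth inhibition, reported in µg/mL.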

Another test relates to WI-38 VA13. The test is described as follows: Growth inhibition of VA13 cells. In kind it is functional, cell-based. The following applies: Homo sapiens. In outline:
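VA-13 malignant lung tumor cells kept in RITC 80-7 medium with 10% FBS and 80 µg/mL kanamycin. Growth inhibition measured, IC50 taken as the concentration giving 50% growth inhibition, reported in µg/mL.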

A further test relates to WI-38. The test is described as follows: Growth inhibition of WI38 cells. The following applies: Homo sapiens. In kind it is functional, cell-based.
Test [1] has as its system MDR. The test is described as follows: Effect on calcein accumulation in MDR 2780AD cells at 25 ug/mL relative to verapamil. It is filed as functional, Homo sapiens. In outline: (§1)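 Multidrug-resistant human ovarian cancer 2780AD (AD10) cells grown in RPMI-1640 with 10% FBS and 80 µg/mL kanamycin. Cells are exposed to test agent at 0.25, 2.5 and 25 µg/mL. Calcein formed from calcein AM by endogenous esterase is read as fluorescence per well, mean of triplicates. Results are given as % of untreated control, or relative to verapamil at the same concentration.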

Test [2] relates to MDR. The test is described as follows: Effect on calcein accumulation in MDR 2780AD cells at 25 ug/mL relative to control. It is filed as functional, Homo sapiens. Summed up: as §1
The test system of test [3] is MDR. The test is described as follows: Effect on calcein accumulation in MDR 2780AD cells at 2.5 ug/mL relative to verapamil. It is filed as functional, Homo sapiens. Summed up:
as §1

The test system of test [4] is MDR. The test is described as follows: Effect on calcein accumulation in MDR 2780AD cells at 0.25 ug/mL relative to verapamil. It is filed as functional, Homo sapiens. Summed up:
as §1

Test [5] concerns MDR. The test is described as follows: Effect on calcein accumulation in MDR 2780AD cells at 0.25 ug/mL relative to control. It is filed as functional, Homo sapiens. Summed up: as §1
Test [6] relates to MDR. In words: Effect on calcein accumulation in MDR 2780AD cells at 2.5 ug/mL relative to control. It is filed as functional, Homo sapiens. Summed up: as §1
The test system of test [7] is A549. In words: Inhibition of IL-1-alpha-stimulated ICAM1 expression in human A549 cells. In kind it is functional, cell-based. Summed up:
(§2)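 A549 human lung carcinoma cells grown in RPMI 1640 with heat-inactivated 10% FBS, penicillin G and streptomycin. ICAM-1 induced with recombinant IL-1α or TNF-α. Cell-surface ICAM-1 detected with mouse anti-human ICAM-1 antibody C167 and peroxidase-conjugated goat anti-mouse IgG. Viability checked in parallel by MTT assay.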

Test [8] relates to A549. In words: Inhibition of TNF-alpha-stimulated ICAM1 expression in human A549 cells. In kind it is functional, cell-based. In outline: as §2

≈ marks a conversion by molar mass, not a printed value.

Turning to `COc1cc(/C=C/C(=O)NCCc2ccc(O)cc2)cc(OC)c1O` [TRANS-N-SINAPOYLTYRAMINE], the IC50 in the test with HepG2, in the test with WI-38 VA13 and with WI-38 was above 20 µg/mL in each case.

Consider `C=C(C)[C@@H]1CCC(=C)[C@H](O)CCC(=C)[C@@H](O)C1` [SINUGIBBERODIOL], for which the Activity with MDR [1] is recorded as 116%; with MDR [2] it was 160%; in the test with MDR [3], 120%; in the test with MDR [4], 100%; in the test with MDR [5], 113%; with MDR [6], 137%.

For the molecule `COc1cc(/C=C/C(=O)NCCc2ccc(O)c(OC)c2)ccc1O`, the IC50 in the test with HepG2, in the test with WI-38 VA13 and in the test on WI-38 was above 20 µg/mL throughout.

Take `COc1cc(/C=C/C(=O)NCCc2ccc(O)c(O)c2)ccc1O` [N-TRANS-FERULOYLDOPAMINE]: the IC50 with HepG2, with WI-38 VA13 and in the test with WI-38 was above 20 µg/mL each time.

`CC1(C)C[C@H](O)C[C@@]2(C)OC(=O)C=C12` [LOLIOLIDE]: the IC50 in the test on HepG2, in the test on WI-38 VA13 and with WI-38 was above 20 µg/mL each time.

Take `CC(=O)O[C@H]1C(=O)[C@@]2(C)[C@H]([C@H](OC(=O)c3ccccc3)[C@]3(O)C[C@H](OC(=O)[C@H](O)[C@@H](NC(=O)c4ccccc4)c4ccccc4)C(C)=C1C3(C)C)[C@]1(OC(C)=O)CO[C@@H]1C[C@@H]2O` [PACLITAXEL]: the IC50 in the test on HepG2 worked out at 0.69 µg/mL (≈ 0.808 µM); in the test with WI-38, 0.05 µg/mL (≈ 0.0586 µM).

With `COc1cccc2c1C(=O)c1c(O)c3c(c(O)c1C2=O)C[C@@](O)(C(=O)CO)C[C@@H]3O[C@H]1C[C@H](N)[C@H](O)[C@H](C)O1` [DOXORUBICIN], the IC50 with HepG2 stood at 0.41 µg/mL (≈ 0.754 µM); in the test on WI-38 VA13, 0.39 µg/mL (≈ 0.718 µM).

Take `CC(C)CNC(=O)/C=C/CCCCc1ccc2c(c1)OCO2` [PIPERCALLOSIDINE]: the IC50 with HepG2, with WI-38 VA13 and in the test with WI-38 was above 20 µg/mL throughout.

For `O=C1CCCC2=C1[C@H](O)C[C@H](CCCCCCCCCCCCc1ccc3c(c1)OCO3)O2`, the IC50 is 18.2 µg/mL (≈ 39.9 µM) with HepG2; 65.2 µg/mL (≈ 143 µM) in the test on A549 [7]; above 20 µg/mL in the test on WI-38 VA13; above 20 µg/mL in the test on WI-38; 48.8 µg/mL (≈ 107 µM) in the test on A549 [8].

For the molecule `O=C(CCCCCCCCCCCCc1ccccc1)C1=C(O)CCC(O)C1=O` (stereo not given) [OLEIFERINONE], the IC50 was determined as 9.2 µg/mL (≈ 23 µM) in the test on HepG2; 36.8 µg/mL (≈ 91.9 µM) in the test on A549 [7]; 5.8 µg/mL (≈ 14.5 µM) with WI-38 VA13; 9.6 µg/mL (≈ 24 µM) with WI-38; 22.9 µg/mL (≈ 57.2 µM) with A549 [8].

`COc1ccc(CCN(C)CCCC(C#N)(c2ccc(OC)c(OC)c2)C(C)C)cc1OC` (stereo not given): the Activity is 138% in the test on MDR [2], 114% in the test on MDR [5] and 114% in the test on MDR [6].

On to `O=C(CCCCCCCCCCCCc1ccc2c(c1)OCO2)C1=C(O)CCC(O)C1=O` (stereo not given), for which the figures for the IC50 in the test with A549 [7] and with A549 [8] were 43.3 µg/mL (≈ 97.4 µM) and 27.2 µg/mL (≈ 61.2 µM), respectively.

In the case of `O=C(CCCCCCCCCCCCCCc1ccc2c(c1)OCO2)C1=C(O)CCC(O)C1=O` (stereo not given) [SURINONE A], the IC50 is 7.4 µg/mL (≈ 15.7 µM) in the test with HepG2; 51.4 µg/mL (≈ 109 µM) in the test on A549 [7]; 4.4 µg/mL (≈ 9.31 µM) in the test with WI-38 VA13; 8.6 µg/mL (≈ 18.2 µM) with WI-38; 33.5 µg/mL (≈ 70.9 µM) in the test on A549 [8].

Broadly, the IC50 is the concentration needed to halve the response being measured. Lower therefore signals inhibition by little substance.

The values are drawn from ChEMBL document CHEMBL1143721, “Bioactive polyketides from Peperomia duclouxii” (J Nat Prod, 2007).
